{"source": "paper PMC11755176", "about": "(ACS Omega, 2025)", "key": {"[1]": {"system": "nonsmall cell lung cancer cells (A549)", "assay": "MTT cytotoxicity assay, A549", "type": "cell-based", "conditions": "for IC50 A549: MTT assay, 72 h incubation, mean ± SD of three independent experiments; for IC50: Homo sapiens, A549, 72 h, read-out: IC50 A549", "how_it_was_run": "(§1)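 Cells kept in DMEM with 10% FBS and 1% penicillin-streptomycin at 37 °C, 5% CO2. Seeding: A549 5 × 10^3, HeLa 1 × 10^3, Vero 2 × 10^3 cells/well. After 16−18 h, medium replaced with graded compound concentrations for 72 h. MTT 0.5 mg/mL for 3 h; formazan dissolved in DMSO; A570 (reference 630 nm). IC50 by nonlinear regression; doxorubicin positive control.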"}, "[2]": {"system": "HCT 116 colorectal cancer cells", "conditions": "cited from earlier work"}, "[3]": {"system": "NCI-H187 cancer cell line", "conditions": "previously reported; cited from earlier work"}, "HeLa cells": {"system": "HeLa cells", "assay": "Apoptosis analysis", "type": "cell-based, human", "conditions": "both tested concentrations, Figure 4C,D"}, "[4]": {"system": "human cervical carcinoma cells (HeLa)", "assay": "MTT cytotoxicity assay, HeLa", "type": "cell-based", "conditions": "72 h incubation, mean ± SD of three independent experiments", "how_it_was_run": "as §1"}, "Vero cells": {"system": "Vero cells", "assay": "MTT cytotoxicity assay, Vero", "type": "cell-based", "conditions": "72 h incubation, mean ± SD of three independent experiments", "how_it_was_run": "as §1"}, "A549 cells": {"system": "A549 cells", "assay": "Apoptosis analysis", "type": "cell-based", "conditions": "compared to untreated, Figure 4A,B"}}}
{"smiles": "O=C1C[C@@H](c2ccccc2)Oc2cc(O)cc(O)c21", "note": "[Compound 4, pinocembrin]", "values": [{"measurement": "IC50 A549", "setting": "[1]", "result": "inactive"}, {"measurement": "cytotoxic activity (in words)", "setting": "[2]", "result": "exhibit cytotoxic activity"}, {"measurement": "IC50 NCI-H187", "setting": "[3]", "result": "inactive"}, {"measurement": "apoptosis induction (in words)", "setting": "HeLa cells", "result": "increased apoptotic cells in a dose-dependent manner"}]}
{"smiles": "O=C1C[C@@H](c2ccccc2)Oc2cc(O)c(Cc3ccccc3O)c(O)c21", "note": "[Compound 5, isochamanetin]", "values": [{"measurement": "IC50 A549", "setting": "[1]", "result": "inactive"}, {"measurement": "IC50 HeLa", "setting": "[4]", "result": "inactive"}, {"measurement": "IC50 Vero", "setting": "Vero cells", "result": "inactive"}]}
{"smiles": "O=C1C[C@@H](c2ccccc2)Oc2c(Cc3ccccc3O)c(O)c(Cc3ccccc3O)c(O)c21", "note": "[Compound 7, dichamanetin]", "values": [{"measurement": "IC50", "setting": "[1]", "result": "14.9 ± 0.6", "unit": "µM"}, {"measurement": "apoptosis induction (in words)", "setting": "A549 cells", "result": "moderate level of apoptosis"}, {"measurement": "IC50 HeLa", "setting": "[4]", "result": "inactive"}]}
{"smiles": "COc1cccc2c1C(=O)c1c(O)c3c(c(O)c1C2=O)C[C@@](O)(C(=O)CO)C[C@@H]3O[C@H]1C[C@H](N)[C@H](O)[C@H](C)O1", "note": "[doxorubicin, reference compound]", "values": [{"measurement": "IC50", "setting": "[1]", "result": 0.04, "unit": "µM"}]}
